Laboratory results: ChEMBL document CHEMBL4414550, “Binding of Monovalent and Bivalent Ligands by Transthyretin Causes Different Short- and Long-Distance Conformational Changes” (J Med Chem, 2019)
Values belong to the compound of their own block, whether it stands above or below them. Calls of active or inactive are those of the source. The calls are words filed in the database; no cut-off is given here.

How the values were obtained:
[1] = target: Transthyretin (Homo sapiens) (UniProt P02766); test: Binding affinity to wild-type TTR (unknown origin) assessed as induction of chemical shift at L17 residue at 0.6:1 to 1:1 ratio of compound to protein by 2D TROSY [1H-15N] spectroscopy
Outline: (§1)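 50 μM TTR in 600 μL titrated with ligand from 10 mM stocks in DMSO-d6 (up to 6 μL; at most 1% v/v DMSO-d6). 2D [1H,15N] TROSY spectra recorded at ligand/protein ratios 0, 0.5, 1.0, 1.5 and 2.0 for the monovalent ligand and 0, 0.5 and 1.0 for the bivalent ligand. Per-residue amide shifts were expressed as a combined chemical shift change in ppm.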

[2] = target: Transthyretin (Homo sapiens) (UniProt P02766); test: Binding affinity to wild-type TTR (unknown origin) assessed as induction of chemical shift at H88 residue at 0.6:1 to 1:1 ratio of compound to protein by 2D TROSY [1H-15N] spectroscopy; outline: as §1
[3] = target: Transthyretin (Homo sapiens) (UniProt P02766); test: Binding affinity to wild-type TTR (unknown origin) assessed as induction of chemical shift at E92 residue at 0.6:1 to 1:1 ratio of compound to protein by 2D TROSY [1H-15N] spectroscopy; outline: as §1
[4] = target: Transthyretin (Homo sapiens) (UniProt P02766); test: Binding affinity to wild-type TTR (unknown origin) assessed as induction of chemical shift at A19 residue at 0.6:1 to 1:1 ratio of compound to protein by 2D TROSY [1H-15N] spectroscopy; outline: as §1
[5] = target: Transthyretin (Homo sapiens) (UniProt P02766); test: Binding affinity to wild-type TTR (unknown origin) assessed as induction of chemical shift at T118 residue at 0.6:1 to 1:1 ratio of compound to protein by 2D TROSY [1H-15N] spectroscopy; outline: as §1
[6] = target: Transthyretin (Homo sapiens) (UniProt P02766); test: Binding affinity to His6-tagged wild-type TTR (unknown origin) expressed in Escherichia coli BL21 star (DE3) at 1:1 ratio of test compound to protein by 2D TROSY [1H-15N] spectroscopy; outline: as §1
[7] = target: Transthyretin (Homo sapiens) (UniProt P02766); test: Binding affinity to wild-type TTR (unknown origin) assessed as induction of chemical shift at L110 residue at 0.6:1 to 1:1 ratio of compound to protein by 2D TROSY [1H-15N] spectroscopy; outline: as §1
[8] = target: Transthyretin (Homo sapiens) (UniProt P02766); test: Binding affinity to wild-type TTR (unknown origin) assessed as chemical shift perturbation at protein dimer-dimer interface at 1:1 ratio of compound to protein by 2D TROSY [1H-15N] spectroscopy; outline: as §1
[9] = target: Transthyretin (Homo sapiens) (UniProt P02766); test: Binding affinity to wild-type TTR (unknown origin) assessed as induction of chemical shift at S117 residue at 0.6:1 to 1:1 ratio of compound to protein by 2D TROSY [1H-15N] spectroscopy; outline: as §1
[10] = target: Transthyretin (Homo sapiens) (UniProt P02766); test: Binding affinity to wild-type TTR (unknown origin) assessed as induction of chemical shift at A109 residue at 0.6:1 to 1:1 ratio of compound to protein by 2D TROSY [1H-15N] spectroscopy; outline: as §1
[11] = target: Transthyretin (Homo sapiens) (UniProt P02766); test: Binding affinity to wild-type TTR (unknown origin) assessed as induction of chemical shift at G22 residue at 0.6:1 to 1:1 ratio of compound to protein by 2D TROSY [1H-15N] spectroscopy; outline: as §1
[12] = target: Transthyretin (Homo sapiens) (UniProt P02766); test: Binding affinity to His6-tagged wild-type TTR (unknown origin) expressed in Escherichia coli BL21 star (DE3) at 0.5:1 ratio of test compound to protein by 2D TROSY [1H-15N] spectroscopy; outline: as §1
[13] = target: Transthyretin (Homo sapiens) (UniProt P02766); test: Binding affinity to wild-type TTR (unknown origin) assessed as induction of chemical shift at L58 residue at 0.6:1 to 1:1 ratio of compound to protein by 2D TROSY [1H-15N] spectroscopy; outline: as §1
[14] = target: Transthyretin (Homo sapiens) (UniProt P02766); test: Binding affinity to wild-type TTR (unknown origin) assessed as formation of hydrogen bond between A25 and T49 at 1:1 ratio of compound to protein by 2D TROSY [1H-15N] spectroscopy
[15] = target: Transthyretin (Homo sapiens) (UniProt P02766); test: Binding affinity to wild-type TTR (unknown origin) assessed as increase in bound resonance at L55 residue at 0.5:1 to 1:1 ratio of compound to protein by 2D TROSY [1H-15N] spectroscopy; outline: as §1
[16] = target: Transthyretin (Homo sapiens) (UniProt P02766); test: Binding affinity to wild-type TTR (unknown origin) assessed as chemical shift perturbation at EH1 loops at 1:1 ratio of compound to protein by 2D TROSY [1H-15N] spectroscopy; outline: as §1
[17] = target: Transthyretin (Homo sapiens) (UniProt P02766); test: Binding affinity to wild-type TTR (unknown origin) assessed as induction of chemical shift at T96 residue at 0.6:1 to 2:1 ratio of compound to protein by 2D TROSY [1H-15N] spectroscopy; conditions: in the assay text read “0.6:1 to 1:1 ratio” for “0.6:1 to 2:1 ratio”; outline: as §1
[18] = target: Transthyretin (Homo sapiens) (UniProt P02766); test: Binding affinity to wild-type TTR (unknown origin) assessed as induction of chemical shift at E72 residue at 0.6:1 to 1:1 ratio of compound to protein by 2D TROSY [1H-15N] spectroscopy; outline: as §1
[19] = target: Transthyretin (Homo sapiens) (UniProt P02766); test: Binding affinity to wild-type TTR (unknown origin) assessed as induction of chemical shift perturbation at V93 residue at 1:1 ratio of compound to protein by 2D TROSY [1H-15N] spectroscopy; outline: as §1
[20] = target: Transthyretin (Homo sapiens) (UniProt P02766); test: Binding affinity to wild-type TTR (unknown origin) assessed as chemical shift perturbation at H1 helix at 1:1 ratio of compound to protein by 2D TROSY [1H-15N] spectroscopy; outline: as §1
[21] = target: Transthyretin (Homo sapiens) (UniProt P02766); test: Binding affinity to wild-type TTR (unknown origin) assessed as induction of chemical shift at H90 residue at 1:1 ratio of compound to protein by 2D TROSY [1H-15N] spectroscopy; outline: as §1
[22] = target: Transthyretin (Homo sapiens) (UniProt P02766); test: Binding affinity to wild-type TTR (unknown origin) assessed as induction of chemical shift at A108 residue at 0.6:1 to 1:1 ratio of compound to protein by 2D TROSY [1H-15N] spectroscopy; outline: as §1
[23] = target: Transthyretin (Homo sapiens) (UniProt P02766); test: Binding affinity to wild-type TTR (unknown origin) assessed as induction of chemical shift perturbation at A120 residue at 1:1 ratio of compound to protein by 2D TROSY [1H-15N] spectroscopy; outline: as §1
[24] = target: Transthyretin (Homo sapiens) (UniProt P02766); test: Binding affinity to wild-type TTR (unknown origin) assessed as chemical shift perturbation at K9 residue at 1:1 ratio of compound to protein by 2D TROSY [1H-15N] spectroscopy; outline: as §1
[25] = target: Transthyretin (Homo sapiens) (UniProt P02766); test: Binding affinity to wild-type TTR (unknown origin) assessed as induction of chemical shift at Y114 residue at 0.6:1 to 1:1 ratio of compound to protein by 2D TROSY [1H-15N] spectroscopy; outline: as §1
[26] = target: Transthyretin (Homo sapiens) (UniProt P02766); test: Binding affinity to wild-type TTR (unknown origin) assessed as induction of chemical shift at R21 residue at 0.6:1 to 1:1 ratio of compound to protein by 2D TROSY [1H-15N] spectroscopy; outline: as §1
[27] = target: Transthyretin (Homo sapiens) (UniProt P02766); test: Binding affinity to His6-tagged wild-type TTR (unknown origin) expressed in Escherichia coli BL21 star (DE3) assessed as assignment of protein resonance by TROSY [1H-13C-15N] HNCA spectroscopy
Outline: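 3D HNCA spectra of TTR acquired in the presence of ligand to confirm the backbone resonance assignment. The assignment was made de novo from TROSY multidimensional experiments at 310 K, pH 7.0 and 7.4.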

[28] = target: Transthyretin (Homo sapiens) (UniProt P02766); test: Binding affinity to wild-type TTR (unknown origin) assessed as chemical shift perturbation at DE loops at 1:1 ratio of compound to protein by 2D TROSY [1H-15N] spectroscopy; outline: as §1
[29] = target: Transthyretin (Homo sapiens) (UniProt P02766); test: Binding affinity to wild-type TTR (unknown origin) assessed as chemical shift perturbation at CD loops at 1:1 ratio of compound to protein by 2D TROSY [1H-15N] spectroscopy; outline: as §1

- Activity [1]: inactive
- Activity [2]: inactive
- Activity [3]: inactive
- Activity [4]: inactive
- Activity [5]: inactive
- Activity [6]: Active
- Activity [7]: inactive
- Activity [8]: Active
- Activity [9]: inactive
- Activity [10]: inactive
- Activity [11]: inactive
- Activity [12]: Active
- Activity [13]: inactive
- Activity [14]: Active
- Activity [15]: Active
- Activity [16]: Active
- Activity [17]: inactive
- Activity [18]: Active
- Activity [19]: Active
- Activity [20]: Active
- Activity [21]: Active
- Activity [22]: inactive
- Activity [23]: Active
- Activity [24]: Active
- Activity [25]: inactive
- Activity [26]: inactive
- Activity [27]: Active
- Activity [28]: Active
- Activity [29]: Active
SMILES: O=C(O)c1ccccc1Nc1cc(Cl)c(OCCCCCCCOc2c(Cl)cc(Nc3ccccc3C(=O)O)cc2Cl)c(Cl)c1

- Activity [12]: Active
- Activity [15]: Active
- Activity [21]: Active
- Activity [23]: Active
- Activity [27]: Active
SMILES: O=C(O)c1ccc2nc(-c3cc(Cl)cc(Cl)c3)oc2c1
